Source: paper PMC3496166 (Scientific Reports, 2012)
Like-named read-outs stand apart in the source and are kept apart here.

Experiments:
[1] = target: IF2 (Escherichia coli, UniProt P0A705); assay: isothermal titration calorimetry; format: binding
Method in brief: (§1)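 Assay used 6His-tagged E. coli protein, purified with an added Ni-NTA step. ITC ran at 5 or 25°C in pH 7.5 phosphate buffer (5 mM K2HPO4, 95 mM KCl, 5 mM MgCl2, 1 mM DTT, 10% glycerol). G nucleotide or 27-nt SRL RNA (50–500 μM in syringe) was titrated into protein (5–40 μM in cell), some runs with 500 μM nucleotide or 200 μM SRL added. Dilution heat subtracted; one-site nonlinear fit.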

[2] = target: EF-G (Escherichia coli, UniProt P0A6M8); assay: isothermal titration calorimetry; format: binding
EF-G (Escherichia coli, UniProt P0A6M8), sequence (P0A6M8 2-704): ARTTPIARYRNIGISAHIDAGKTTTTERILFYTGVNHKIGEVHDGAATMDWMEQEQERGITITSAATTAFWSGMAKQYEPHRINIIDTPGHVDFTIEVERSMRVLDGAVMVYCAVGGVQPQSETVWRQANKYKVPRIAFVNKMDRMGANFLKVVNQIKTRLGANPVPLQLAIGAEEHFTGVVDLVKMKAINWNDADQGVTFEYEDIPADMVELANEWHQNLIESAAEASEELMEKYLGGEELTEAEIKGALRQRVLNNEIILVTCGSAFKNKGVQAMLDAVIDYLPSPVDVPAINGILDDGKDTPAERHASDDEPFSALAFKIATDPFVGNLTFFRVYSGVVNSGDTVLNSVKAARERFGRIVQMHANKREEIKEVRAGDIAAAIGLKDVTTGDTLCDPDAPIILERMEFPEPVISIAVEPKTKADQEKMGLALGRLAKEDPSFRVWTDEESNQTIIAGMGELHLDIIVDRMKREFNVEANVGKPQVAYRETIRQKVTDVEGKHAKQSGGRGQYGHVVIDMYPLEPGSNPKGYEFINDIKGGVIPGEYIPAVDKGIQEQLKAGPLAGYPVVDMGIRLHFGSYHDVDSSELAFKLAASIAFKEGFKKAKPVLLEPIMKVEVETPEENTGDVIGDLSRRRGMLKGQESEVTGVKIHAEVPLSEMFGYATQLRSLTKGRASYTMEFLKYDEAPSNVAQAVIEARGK
Method in brief: as §1

[3] = target: T1, EF-G (E. coli, UniProt P0A6M8 1-704); assay: ITC
T1 sequence (P0A6M8 whole entry): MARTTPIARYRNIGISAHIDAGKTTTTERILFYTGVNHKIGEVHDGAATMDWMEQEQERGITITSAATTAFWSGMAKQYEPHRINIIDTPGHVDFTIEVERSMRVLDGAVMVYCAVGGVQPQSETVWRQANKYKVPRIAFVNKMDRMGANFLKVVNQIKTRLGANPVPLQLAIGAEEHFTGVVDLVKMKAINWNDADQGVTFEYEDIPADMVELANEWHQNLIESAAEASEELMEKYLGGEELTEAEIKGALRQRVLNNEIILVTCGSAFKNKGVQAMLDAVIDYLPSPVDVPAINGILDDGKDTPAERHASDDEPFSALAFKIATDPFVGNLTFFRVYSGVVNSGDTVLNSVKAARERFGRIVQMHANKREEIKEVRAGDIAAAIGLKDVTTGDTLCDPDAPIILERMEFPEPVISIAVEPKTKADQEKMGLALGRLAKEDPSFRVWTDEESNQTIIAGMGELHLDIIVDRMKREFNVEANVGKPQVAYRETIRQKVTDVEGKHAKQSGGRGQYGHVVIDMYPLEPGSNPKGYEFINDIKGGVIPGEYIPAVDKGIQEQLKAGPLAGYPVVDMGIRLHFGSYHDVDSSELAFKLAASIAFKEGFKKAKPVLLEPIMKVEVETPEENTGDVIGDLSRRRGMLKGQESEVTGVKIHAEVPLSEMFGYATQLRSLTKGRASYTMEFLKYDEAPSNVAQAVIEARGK

[4] = target: T2, IF2 (E. coli, UniProt P0A705 1-890); assay: ITC
T2 sequence (P0A705 whole entry): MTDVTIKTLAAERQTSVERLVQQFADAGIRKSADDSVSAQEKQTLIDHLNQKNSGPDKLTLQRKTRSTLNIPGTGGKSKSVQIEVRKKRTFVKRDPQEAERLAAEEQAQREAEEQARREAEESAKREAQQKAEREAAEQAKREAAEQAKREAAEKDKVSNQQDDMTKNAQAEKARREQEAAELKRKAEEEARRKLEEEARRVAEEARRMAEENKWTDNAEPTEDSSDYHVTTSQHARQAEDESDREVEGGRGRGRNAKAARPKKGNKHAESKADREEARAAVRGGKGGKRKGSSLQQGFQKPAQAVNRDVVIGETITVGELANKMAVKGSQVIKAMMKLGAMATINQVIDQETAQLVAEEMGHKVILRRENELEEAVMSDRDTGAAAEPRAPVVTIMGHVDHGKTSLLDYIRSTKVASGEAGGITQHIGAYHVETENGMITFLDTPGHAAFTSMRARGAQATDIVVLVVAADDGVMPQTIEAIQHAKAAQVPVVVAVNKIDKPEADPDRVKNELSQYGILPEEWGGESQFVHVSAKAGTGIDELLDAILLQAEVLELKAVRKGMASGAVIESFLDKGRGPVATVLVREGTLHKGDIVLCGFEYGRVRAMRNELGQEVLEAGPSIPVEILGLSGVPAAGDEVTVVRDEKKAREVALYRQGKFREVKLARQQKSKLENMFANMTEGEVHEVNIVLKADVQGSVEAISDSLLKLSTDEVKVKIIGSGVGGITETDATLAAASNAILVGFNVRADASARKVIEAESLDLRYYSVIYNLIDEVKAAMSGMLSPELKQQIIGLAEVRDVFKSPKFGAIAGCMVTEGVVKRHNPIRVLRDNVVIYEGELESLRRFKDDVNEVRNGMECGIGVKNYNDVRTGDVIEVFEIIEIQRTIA

[5] = target: T1, EF-G; assay: ITC; remark: listed apart in the source
[6] = target: T1, EF-G; assay: ITC; remark: listed apart in the source
[7] = target: T2, IF2; assay: ITC; remark: listed apart in the source

IF2 (Escherichia coli, UniProt P0A705), sequence (P0A705 whole entry): as above

Row | Molecule | Kd [1] [nM] | Kd [2] [nM] | Kd [3] [nM] | Kd [4] [nM] | Kd [5] [nM] | Kd [6] [nM] | Kd [7] [nM]
1 | Nc1nc2c(ncn2[C@@H]2O[C@H](COP(=O)(O)OP(=O)(O)O)[C@@H](O)[C@H]2O)c(=O)[nH]1 [GDP] | 1600 | 1800 |  |  |  |  | 
2 | Nc1nc2c(ncn2[C@@H]2O[C@H](COP(=O)(O)OP(=O)(O)OP(=O)(O)O)[C@@H](O)[C@H]2O)c(=O)[nH]1 [GTP] | 6700 | 2700 |  |  |  |  | 
3 | GGGCUCCUAGUACGAGAGGACCGGAGU (structured_RNA) [SRL RNA wt (27 nt)] |  |  | 5900 | 670 | 4200 | 3700 | 1000
